Test system: Fibroblast
Assay: Multiplex assay against human fibroblast
Type: toxicity, cell-based
Procedure, shortened: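 Four dyes were applied at seeding to live cells: Hoechst33342, BioTracker Green Microtubule Cytoskeleton Dye, MitoTracker Red and Annexin V Alexa Fluor 680. Imaging after compound addition used a CQ1 microscope at 37°C and 5% CO2. CellPathfinder machine-learning gating then sorted cells into Hoechst high-intensity objects or normal cells, normal cells into healthy, pyknosed or fragmented nuclei, and pyknosed cells into mitotic or apoptotic, with tubulin, mitochondrial-mass and membrane-permeability phenotypes given as per cents of healthy-nucleus cells.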

[1] = 12 h, 1 µM, compound concentration 1 uM, replicate 1
[2] = 12 h, 1 µM, compound concentration 1 uM, replicate 2
[3] = 12 h, 10 µM, compound concentration 10 uM, replicate 1
[4] = 12 h, 10 µM, compound concentration 10 uM, replicate 2
[5] = 24 h, 1 µM, compound concentration 1 uM, replicate 1
[6] = 24 h, 1 µM, compound concentration 1 uM, replicate 2
[7] = 24 h, 10 µM, compound concentration 10 uM, replicate 1
[8] = 24 h, 10 µM, compound concentration 10 uM, replicate 2
[9] = 48 h, 1 µM, compound concentration 1 uM, replicate 1
[10] = 48 h, 1 µM, compound concentration 1 uM, replicate 2
[11] = 48 h, 10 µM, compound concentration 10 uM, replicate 1
[12] = 48 h, 10 µM, compound concentration 10 uM, replicate 2

SMILES: Cc1cc(C)c(S(=O)(=O)N(Cc2ccc(-c3cccc(S(C)(=O)=O)c3)cc2)Cc2ccc(C(F)(F)F)o2)c(C)c1
- Population Apoptotic (%) [1]: 68%
- Population Fragmented Nuclei (%) [1]: 20%
- Population Healthy Nuclei (%) [1]: 45%
- Population Hoechst High Intensity Objects (%) [1]: 8%
- Population Membrane Permeable-Phenotype (%) [1]: 19%
- Population Mitochondria Different-Phenotype (%) [1]: 8%
- Population Mitotic Cells (%) [1]: 32%
- Population Normal (%) [1]: 91%
- Population Pyknosed Nuclei (%) [1]: 34%
- Population Tubulin-Different-Phenotype (%) [1]: 55%
- Total Cell Count [1]: 161
- Population Apoptotic (%) [2]: 66%
- Population Fragmented Nuclei (%) [2]: 15%
- Population Healthy Nuclei (%) [2]: 80%
- Population Hoechst High Intensity Objects (%) [2]: 6%
- Population Membrane Permeable-Phenotype (%) [2]: 3%
- Population Mitochondria Different-Phenotype (%) [2]: 21%
- Population Mitotic Cells (%) [2]: 33%
- Population Normal (%) [2]: 93%
- Population Pyknosed Nuclei (%) [2]: 3%
- Population Tubulin-Different-Phenotype (%) [2]: 27%
- Total Cell Count [2]: 72
- Population Apoptotic (%) [3]: 51%
- Population Fragmented Nuclei (%) [3]: 40%
- Population Healthy Nuclei (%) [3]: 27%
- Population Hoechst High Intensity Objects (%) [3]: 45%
- Population Membrane Permeable-Phenotype (%) [3]: 25%
- Population Mitochondria Different-Phenotype (%) [3]: 7%
- Population Mitotic Cells (%) [3]: 48%
- Population Normal (%) [3]: 54%
- Population Pyknosed Nuclei (%) [3]: 31%
- Population Tubulin-Different-Phenotype (%) [3]: 74%
- Total Cell Count [3]: 179
- Population Apoptotic (%) [4]: 0%
- Population Fragmented Nuclei (%) [4]: 14%
- Population Healthy Nuclei (%) [4]: 77%
- Population Hoechst High Intensity Objects (%) [4]: 22%
- Population Membrane Permeable-Phenotype (%) [4]: 3%
- Population Mitochondria Different-Phenotype (%) [4]: 3%
- Population Mitotic Cells (%) [4]: 100%
- Population Normal (%) [4]: 77%
- Population Pyknosed Nuclei (%) [4]: 8%
- Population Tubulin-Different-Phenotype (%) [4]: 11%
- Total Cell Count [4]: 81
- Population Apoptotic (%) [5]: 45%
- Population Fragmented Nuclei (%) [5]: 21%
- Population Healthy Nuclei (%) [5]: 64%
- Population Hoechst High Intensity Objects (%) [5]: 9%
- Population Membrane Permeable-Phenotype (%) [5]: 25%
- Population Mitochondria Different-Phenotype (%) [5]: 6%
- Population Mitotic Cells (%) [5]: 54%
- Population Normal (%) [5]: 90%
- Population Pyknosed Nuclei (%) [5]: 14%
- Population Tubulin-Different-Phenotype (%) [5]: 58%
- Total Cell Count [5]: 171
- Population Apoptotic (%) [6]: 0%
- Population Fragmented Nuclei (%) [6]: 14%
- Population Healthy Nuclei (%) [6]: 80%
- Population Hoechst High Intensity Objects (%) [6]: 1%
- Population Membrane Permeable-Phenotype (%) [6]: 5%
- Population Mitochondria Different-Phenotype (%) [6]: 18%
- Population Mitotic Cells (%) [6]: 100%
- Population Normal (%) [6]: 98%
- Population Pyknosed Nuclei (%) [6]: 5%
- Population Tubulin-Different-Phenotype (%) [6]: 32%
- Total Cell Count [6]: 86
- Population Apoptotic (%) [7]: 77%
- Population Fragmented Nuclei (%) [7]: 34%
- Population Healthy Nuclei (%) [7]: 46%
- Population Hoechst High Intensity Objects (%) [7]: 42%
- Population Membrane Permeable-Phenotype (%) [7]: 31%
- Population Mitochondria Different-Phenotype (%) [7]: 18%
- Population Mitotic Cells (%) [7]: 22%
- Population Normal (%) [7]: 57%
- Population Pyknosed Nuclei (%) [7]: 18%
- Population Tubulin-Different-Phenotype (%) [7]: 72%
- Total Cell Count [7]: 166
- Population Apoptotic (%) [8]: 14%
- Population Fragmented Nuclei (%) [8]: 15%
- Population Healthy Nuclei (%) [8]: 71%
- Population Hoechst High Intensity Objects (%) [8]: 10%
- Population Membrane Permeable-Phenotype (%) [8]: 5%
- Population Mitochondria Different-Phenotype (%) [8]: 10%
- Population Mitotic Cells (%) [8]: 85%
- Population Normal (%) [8]: 89%
- Population Pyknosed Nuclei (%) [8]: 13%
- Population Tubulin-Different-Phenotype (%) [8]: 15%
- Total Cell Count [8]: 109
- Population Apoptotic (%) [9]: 72%
- Population Fragmented Nuclei (%) [9]: 30%
- Population Healthy Nuclei (%) [9]: 58%
- Population Hoechst High Intensity Objects (%) [9]: 8%
- Population Membrane Permeable-Phenotype (%) [9]: 16%
- Population Mitotic Cells (%) [9]: 27%
- Population Normal (%) [9]: 91%
- Population Pyknosed Nuclei (%) [9]: 11%
- Population Tubulin-Different-Phenotype (%) [9]: 40%
- Total Cell Count [9]: 178
- Population Apoptotic (%) [10]: 66%
- Population Fragmented Nuclei (%) [10]: 17%
- Population Healthy Nuclei (%) [10]: 79%
- Population Hoechst High Intensity Objects (%) [10]: 10%
- Population Membrane Permeable-Phenotype (%) [10]: 18%
- Population Mitochondria Different-Phenotype (%) [10]: 2%
- Population Mitotic Cells (%) [10]: 33%
- Population Normal (%) [10]: 89%
- Population Pyknosed Nuclei (%) [10]: 2%
- Population Tubulin-Different-Phenotype (%) [10]: 32%
- Total Cell Count [10]: 114
- Population Apoptotic (%) [11]: 100%
- Population Fragmented Nuclei (%) [11]: 47%
- Population Healthy Nuclei (%) [11]: 49%
- Population Hoechst High Intensity Objects (%) [11]: 40%
- Population Membrane Permeable-Phenotype (%) [11]: 45%
- Population Mitochondria Different-Phenotype (%) [11]: 3%
- Population Mitotic Cells (%) [11]: 0%
- Population Normal (%) [11]: 59%
- Population Pyknosed Nuclei (%) [11]: 2%
- Population Tubulin-Different-Phenotype (%) [11]: 63%
- Total Cell Count [11]: 192
- Population Fragmented Nuclei (%) [12]: 21%
- Population Healthy Nuclei (%) [12]: 77%
- Population Hoechst High Intensity Objects (%) [12]: 12%
- Population Membrane Permeable-Phenotype (%) [12]: 5%
- Population Normal (%) [12]: 87%
- Population Pyknosed Nuclei (%) [12]: 1%
- Population Tubulin-Different-Phenotype (%) [12]: 22%
- Total Cell Count [12]: 86
